One test deals with T1, B2 bradykinin receptor (Homo sapiens, UniProt P30411).
T1 sequence (P30411 whole entry): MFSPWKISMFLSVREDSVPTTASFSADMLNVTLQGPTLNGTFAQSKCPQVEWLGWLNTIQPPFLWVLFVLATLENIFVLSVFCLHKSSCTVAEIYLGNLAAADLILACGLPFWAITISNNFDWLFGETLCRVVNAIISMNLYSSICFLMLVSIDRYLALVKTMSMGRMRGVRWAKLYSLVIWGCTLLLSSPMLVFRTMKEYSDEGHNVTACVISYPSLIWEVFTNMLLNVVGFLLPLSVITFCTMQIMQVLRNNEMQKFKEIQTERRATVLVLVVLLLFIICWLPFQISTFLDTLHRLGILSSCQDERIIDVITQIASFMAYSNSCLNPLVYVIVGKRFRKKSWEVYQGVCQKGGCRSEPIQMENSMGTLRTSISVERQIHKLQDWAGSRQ
The test is described as follows: Agonist activity at bradykinin B2 receptor (unknown origin).

In another test the test system is MCF7. As to the kind of experiment: Antiproliferative activity against human MCF7 cells assessed as cell viability after 24 hrs. The class given is functional, cell-based. Conditions: MCF7, 24 h. In outline:
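MCF-7 cells (ATCC) kept in DMEM with 10% FBS, 1.0 mM pyruvate, 2 mM L-glutamine and penicillin at 37 °C, 5% CO2. Cells grown to 60–70% confluence, then given fresh medium and compound (DMSO stock diluted in medium) at 0–200 μM for 24 h with serum. Surviving cells counted manually. IC50 from a non-linear fit of % living cells vs log concentration. Triplicate, mean ± SD.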

In the next test the test system is MDA-MB-231. The test is described as follows: Antiproliferative activity against human MDA-MB-231 cells assessed as cell viability after 24 hrs. In kind it is functional, cell-based. As to conditions: MDA-MB-231, 24 h.

The IC50 is the concentration that gives 50% inhibition. On to `COc1nc2c(OCc3c(Cl)ccc(N(C)C(=O)CNC(=O)/C=C/c4ccc(NC(C)=O)nc4)c3Cl)cccc2n1Cc1ccccn1`, for which the 50% inhibitory concentration (IC50) at B2 bradykinin receptor was found to be 0.00068 µM.
As for `CNC(=O)c1ccc(/C=C/C(=O)O)cc1`, the half-inhibitory concentration (IC50) in the test on MCF7 was found to be 2.12 µM; in the test with MDA-MB-231, 86 µM.
Taken in the same sequence, the figures for `Cc1cc(OCc2ccccn2)c2cccc(O)c2n1` were 0.16 µM and 450 µM.
As to `CC1=C(/C=C/C(C)=C/C=C/C(C)=C/C(=O)NCC(=O)N(C)c2ccc(Cl)c(COc3cccc4c(OCc5ccccn5)cc(C)nc34)c2Cl)C(C)(C)CCC1`, the 50% inhibitory concentration (IC50) with MCF7 is 65 µM; in the test with MDA-MB-231 it was 193 µM.
On to `COc1cc(/C=C/C(=O)NCC(=O)N(C)c2ccc(Cl)c(COc3cccc4c(OCc5ccccn5)cc(C)nc34)c2Cl)ccc1O`, for which the IC50 with MCF7 came to 0.33 µM; in the test with MDA-MB-231, 5.9 µM.
On to `CN(C(=O)CN1C(=O)c2ccccc2C1=O)c1ccc(Cl)c(CO)c1Cl`, for which the results for the IC50 in the test on MCF7 and in the test on MDA-MB-231 were 53 µM and 0.78 µM, respectively.
In the case of `Cc1cc(OCc2ccccn2)c2cccc(N)c2n1`, the half-inhibitory concentration (IC50) is 0.86 µM with MCF7 and 22 µM in the test with MDA-MB-231.
For `CNC(=O)c1ccc(/C=C/C(=O)NCc2cn(-c3ccc(Cl)c(CNc4cccc5c(OCc6ccccn6)cc(C)nc45)c3Cl)nn2)cc1`, the IC50 was determined as 0.73 µM in the test with MCF7 and 0.43 µM with MDA-MB-231.
`CC1=C(/C=C/C(C)=C/C=C/C(C)=C/C(=O)NCC(=O)N(C)c2ccc(Cl)c(CNc3cccc4c(OCc5ccccn5)cc(C)nc34)c2Cl)C(C)(C)CCC1`: the IC50 in the test on MCF7 worked out at 64 µM; in the test with MDA-MB-231 it was 0.005 µM.
For `O=C1c2ccccc2C(=O)N1Cc1cn(-c2ccc(Cl)c(CO)c2Cl)nn1`, the IC50 came out at 0.07 µM in the test on MCF7 and 520 µM with MDA-MB-231.
Regarding `Cc1cc(OCc2ccccn2)c2cccc(OCc3cccc(Oc4ccccc4)c3)c2n1`, the results for the concentration for half-maximal inhibition (IC50) in the test with MCF7 and in the test with MDA-MB-231 were 407 µM and 6.97 µM, respectively.
On to `CNC(=O)c1ccc(/C=C/C(=O)NCC(=O)N(C)c2ccc(Cl)c(CNc3cccc4c(OCc5ccccn5)cc(C)nc34)c2Cl)cc1`, for which the 50% inhibitory concentration (IC50) with MCF7 is 1.21 µM; in the test on MDA-MB-231, 5.94e-05 µM.
Take `CNC(=O)c1ccc(/C=C/C(=O)NCc2cn(-c3ccc(Cl)c(COc4cccc5c(OCc6ccccn6)cc(C)nc45)c3Cl)nn2)cc1`: the IC50 with MCF7 is 91 µM; in the test with MDA-MB-231, 200 µM.
`CNC(=O)c1ccc(/C=C/C(=O)NCC(=O)N(C)c2ccc(Cl)c(CO)c2Cl)cc1`: the IC50 in the test on MCF7 is 0.93 µM; in the test with MDA-MB-231, 650 µM.
Taken in the same sequence, the figures for `CNC(=O)c1ccc(/C=C/C(=O)NCC(=O)N(C)c2ccc(Cl)c(COc3cccc4c(OCc5ccccn5)cc(C)nc34)c2Cl)cc1` were 2.14 µM and 0.08 µM.
Take `Cc1nc(NC(=O)N2CCC[C@H]2C(N)=O)sc1-c1ccnc(C(C)(C)C(F)(F)F)c1` [ALPELISIB]: the IC50 in the test with MDA-MB-231 is 62.9 µM.
On to `CC(C)C[C@H](NC(=O)[C@H](Cc1ccccc1)NC(=O)c1cnccn1)B(O)O` [BORTEZOMIB], for which the 50% inhibitory concentration (IC50) in the test with MDA-MB-231 amounted to 0.003 µM.
In the case of `O=P1(N(CCCl)CCCl)NCCCO1` (stereo unspecified) [CYCLOPHOSPHAMIDE ANHYDROUS], the 50% inhibitory concentration (IC50) with MDA-MB-231 was found to be 196 µM.
Take `CC(=O)O[C@@]12CO[C@@H]1C[C@H](O)[C@@]1(C)C(=O)[C@H](O)C3=C(C)[C@@H](OC(=O)[C@H](O)[C@@H](NC(=O)OC(C)(C)C)c4ccccc4)C[C@@](O)([C@@H](OC(=O)c4ccccc4)[C@H]21)C3(C)C` [DOCETAXEL ANHYDROUS]: the half-inhibitory concentration (IC50) in the test on MDA-MB-231 is 0.01 µM.
As to `COc1cccc2c1C(=O)c1c(O)c3c(c(O)c1C2=O)C[C@@](O)(C(=O)CO)C[C@@H]3O[C@H]1C[C@H](N)[C@H](O)[C@H](C)O1` [DOXORUBICIN], in the test on MDA-MB-231, the 50% inhibitory concentration (IC50) turned out to be 0.1 µM.
On the same count and under the same terms, under `COc1cccc2c1C(=O)c1c(O)c3c(c(O)c1C2=O)C[C@@](O)(C(=O)CO)C[C@@H]3O[C@H]1C[C@H](N)[C@@H](O)[C@H](C)O1` [EPIRUBICIN] stands 0.15 µM.
For the molecule `COc1cc(/C=C/C(=O)O)ccc1O` [FERULATE], the IC50 with MCF7 came to 0.36 µM; in the test with MDA-MB-231, 15 µM.
In the case of `O=c1[nH]cc(F)c(=O)[nH]1` [FLUOROURACIL], in the test with MDA-MB-231, the IC50 amounted to 66.6 µM.
Still for that read-out and setting: then `CC(=O)Nc1ccc(/C=C/C(=O)NCC(=O)N(C)c2ccc(Cl)c(COc3cccc4ccc(C)nc34)c2Cl)cn1` [FR-173657], with 20 µM; and `C[C@]12CC[C@@H]3c4ccc(O)cc4C[C@@H](CCCCCCCCC[S+]([O-])CCCC(F)(F)C(F)(F)F)[C@H]3[C@@H]1CC[C@@H]2O` (stereo partly specified) [FULVESTRANT], with 196 µM; and `Nc1ccn([C@@H]2O[C@H](CO)[C@@H](O)C2(F)F)c(=O)n1` [GEMCITABINE], with 2.1 µM.
In the case of `CS(=O)(=O)CCNCc1ccc(-c2ccc3ncnc(Nc4ccc(OCc5cccc(F)c5)c(Cl)c4)c3c2)o1` [LAPATINIB], the IC50 with MDA-MB-231 came out at 10.6 µM.
Still for that read-out and setting: then `O=C(c1cc(Cc2n[nH]c(=O)c3ccccc23)ccc1F)N1CCN(C(=O)C2CC2)CC1` [OLAPARIB], with 62.5 µM; and `CC(=O)O[C@H]1C(=O)[C@@]2(C)[C@H]([C@H](OC(=O)c3ccccc3)[C@]3(O)C[C@H](OC(=O)[C@H](O)[C@@H](NC(=O)c4ccccc4)c4ccccc4)C(C)=C1C3(C)C)[C@]1(OC(C)=O)CO[C@@H]1C[C@@H]2O` [PACLITAXEL], with 0.9 µM; and `CC(=O)c1c(C)c2cnc(Nc3ccc(N4CCNCC4)cn3)nc2n(C2CCCC2)c1=O` [PALBOCICLIB], with 14.6 µM.
`CN(C)C(=O)c1cc2cnc(Nc3ccc(N4CCNCC4)cn3)nc2n1C1CCCC1` [RIBOCICLIB]: the IC50 with MDA-MB-231 is 27.3 µM.
Take `CO[C@H]1C[C@@H]2CC[C@@H](C)[C@@](O)(O2)C(=O)C(=O)N2CCCC[C@H]2C(=O)O[C@H]([C@H](C)C[C@@H]2CC[C@@H](O)[C@H](OC)C2)CC(=O)[C@H](C)/C=C(\C)[C@@H](O)[C@@H](OC)C(=O)[C@H](C)C[C@H](C)/C=C/C=C/C=C/1C` [SIROLIMUS]: the IC50 with MDA-MB-231 was found to be 0.9 µM.
Consider `CC/C(=C(\c1ccccc1)c1ccc(OCCN(C)C)cc1)c1ccccc1` [TAMOXIFEN], for which, in the test on MDA-MB-231, the IC50 was found to be 69.7 µM.
For `CC1=C(/C=C/C(C)=C/C=C/C(C)=C/C(=O)O)C(C)(C)CCC1` [TRETINOIN], the 50% inhibitory concentration (IC50) amounted to 6.14 µM in the test on MCF7 and 16 µM in the test on MDA-MB-231.
For the molecule `CC[C@]1(O)C[C@@H]2CN(CCc3c([nH]c4ccccc34)[C@@](C(=O)OC)(c3cc4c(cc3OC)N(C)[C@H]3[C@@](O)(C(=O)OC)[C@H](OC(C)=O)[C@]5(CC)C=CCN6CC[C@]43[C@@H]65)C2)C1` [VINBLASTINE], the IC50 in the test with MDA-MB-231 amounted to 0.024 µM.

For the origin of these results see ChEMBL document CHEMBL4732084, “Potent antiproliferative activity of bradykinin B2 receptor selective agonist FR-190997 and analogue structures thereof: A paradox resolved?” (Eur J Med Chem, 2021).
